# Measurements pooled from the literature.
# Lines come from different studies, so protocols differ.
Structure (SMILES),test system,conditions,Tmax
CCCc1c(C2CCCCN2CCN2CCOCC2)[nH]c2cc(OC(F)(F)F)ccc12 (stereo not drawn),"male mouse, plasma","oral, 30 mg/kg",60 min
COc1ccc2c3c1O[C@H]1C[C@@H](OC(=O)c4ccccc4)C=C[C@@]31CCN(C)C2,"mouse, blood","intravenous, 3 mg/kg",3 min
Cc1ncsc1-c1ccc(CNC(=O)[C@@H]2C[C@@H](O)CN2C(=O)[C@@H](NC(=O)CCCCCCCCCCCC(=O)NCCCCC#Cc2cccc(-c3nn(-c4nc(C(=O)O)cs4)c(CC4CC4)c3Cc3ccc(S(N)(=O)=O)cc3)c2)C(C)(C)C)cc1,"male Swiss mouse, plasma","intraperitoneal, 5 mg/kg, single dose",480 min
CN1CCC[C@H](CN2c3ccccc3Sc3ccccc32)C1.Cl,"mouse, plasma","intraperitoneal, 32 mg/kg, single dose",60 min
COc1ccc2nccc(N3CCc4c(cc(Cn5ccnc5)cc4-c4cn(C)nc4C(F)(F)F)C3=O)c2c1,"male CD-1 mouse, plasma","oral, 10 mg/kg",42 min
Cc1cc(Nc2ccc(S(F)(F)(F)(F)F)cc2)n2ncnc2n1,"male Swiss mouse, plasma","oral, 100 mg/kg, single dose",120 min
COc1nc(-c2cc(C)c(N[C@@H](C)c3cc(F)cc(F)c3)nn2)ccc1-n1cnc(C)c1,"male CD-1 mouse, plasma","intravenous, 1 mg/kg, single dose",4.98 min
[Cl-].c1csc([I+]c2cccs2)c1,"mouse, plasma",intraperitoneal,≤ 1 min
OC[C@H]1O[C@@H](c2ccc(Cl)c(Cc3ccc(O[C@H]4CCOC4)cc3)c2)[C@H](O)[C@@H](O)[C@@H]1O,"CD-1 mouse, plasma","oral, 10 mg/kg",15 min
COc1nc(-c2cc(C)c(N[C@@H](C)c3ccc(F)cc3)nn2)ccc1-n1cnc(C)c1,"male CD-1 mouse, plasma","intravenous, 1 mg/kg, single dose",4.98 min
CC(C)c1cnn2c(NCc3ccccc3)cc(NC[C@H]3CCNC[C@@H]3O)nc12,"female nude mouse, tumour","oral, 100 mg/kg, tumour-bearing",360 min
CC(C)(C)c1ccc(O)c(CN(Cc2cc(C(C)(C)C)ccc2O)C2CCC(NC(N)=O)CC2)c1 (stereo not drawn),"male C57BL/6 mouse, brain","intraperitoneal, 25 mg/kg, single dose",30 min
CC1(C)CC[C@]2(C(=O)O)CC[C@]3(C)C(=CC[C@@H]4[C@@]5(C)C[C@@H](O)[C@H](OC(=O)/C=C/c6ccc(O)cc6)C(C)(C)[C@@H]5CC[C@]43C)[C@@H]2C1 (relative stereo),"mouse, plasma","intraperitoneal, 85 µmol/kg, single dose",30 min
Cc1cc(NC(=O)c2cccc3cc(-c4cccc5[nH]nc(N)c45)ccc23)ccc1F,"male CD-1 mouse, brain","oral, 10 mg/kg",120 min
CCc1ccc(Cc2cc([C@@H]3O[C@H](CO)[C@@H](O)[C@H](O)[C@H]3O)cc3c2CCC3)cc1,"male C57BL/6 mouse, plasma","oral, 0.3 mg/kg",30 min
O=S(=O)(c1ccc(-c2ccc3nccc(Nc4ccncn4)c3c2)cc1)N1CCOCC1,"female BALB/c mouse, plasma","intraperitoneal, 10 mg/kg",15 min
Cc1ccc2cncc(N3CCc4c(cc(Cn5ccnc5)cc4-c4cn(C)nc4C(F)(F)F)C3=O)c2c1,"male CD-1 mouse, plasma","oral, 10 mg/kg",18 min
CSc1cc(Oc2ccnc3[nH]c(=O)cnc23)ccc1NC(=O)Nc1cc(C(C)(C)C)nn1-c1ccccc1,"BALB/c mouse, plasma","oral, 10 mg/kg",180 min
